Reference: ChEMBL document CHEMBL4393654, “Discovery and Early Clinical Development of an Inhibitor of 5-Lipoxygenase Activating Protein (AZD5718) for Treatment of Coronary Artery Disease” (J Med Chem, 2019)
≈ marks a conversion by molar mass, not a printed value.

What was measured:
[1] = Oral bioavailability in Beagle dog at 2 umol/kg; assay type: ADME, organism-based, Canis lupus familiaris; settings: in vivo
[2] = Mutagenicity in Salmonella typhimurium TA100 in absence of rat S9 fraction by Ames test; assay type: toxicity; settings: salmonella enterica subsp. enterica serovar typhimurium
Outline: (§1)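 Ames bacterial mutagenicity test in S. typhimurium TA98 and TA100. Run with and without metabolic activation by rat S9 fraction.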

[3] = molecular target: Potassium/sodium hyperpolarization-activated cyclic nucleotide-gated channel 4 (Homo sapiens, UniProt Q9Y3Q4); test: Inhibition of human HCN4 by Ion-work electrophysiology assay
[4] = molecular target: Sodium channel protein type 5 subunit alpha (Homo sapiens, UniProt Q14524); test: Inhibition of human NaV1.5 by Ion-work electrophysiology assay
Cytochrome P450 2C9 = Cytochrome P450 2C9 (Homo sapiens, UniProt P11712); test: Inhibition of recombinant human CYP2C9 expressed in Escherichia coli using 7MFC as substrate by fluorescence assay; assay type: ADME
[5] = Mutagenicity in Salmonella typhimurium TA100 in presence of rat S9 fraction by Ames test; assay type: toxicity, subcellular; settings: salmonella enterica subsp. enterica serovar typhimurium; outline: as §1
[6] = molecular target: Voltage-dependent T-type calcium channel subunit alpha-1H (Homo sapiens, UniProt O95180); test: Inhibition of human Cav3.2 by Ion-work electrophysiology assay
[7] = Clearance in rat at 1 umol/kg, iv; assay type: ADME; settings: in vivo
[8] = Mutagenicity in Salmonella typhimurium TA98 in presence of rat S9 fraction by Ames test; assay type: toxicity, subcellular; settings: salmonella enterica subsp. enterica serovar typhimurium; outline: as §1
[9] = molecular target: T1, A-type potassium channel modulatory protein KCNIP2 (Homo sapiens, UniProt Q9NS61); test: Inhibition of human KChip2.2 by Ion-work electrophysiology assay
T1 sequence (Q9NS61 whole entry): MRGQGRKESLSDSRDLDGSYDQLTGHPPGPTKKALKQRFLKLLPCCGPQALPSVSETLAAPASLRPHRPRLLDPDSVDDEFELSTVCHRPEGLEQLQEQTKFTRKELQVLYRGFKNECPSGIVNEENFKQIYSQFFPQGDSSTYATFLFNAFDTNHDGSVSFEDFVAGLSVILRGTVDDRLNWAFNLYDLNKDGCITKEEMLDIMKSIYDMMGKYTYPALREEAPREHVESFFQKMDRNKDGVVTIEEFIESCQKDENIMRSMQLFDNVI

Cytochrome P450 1A2 = molecular target: T2, Cytochrome P450 1A2 (Homo sapiens, UniProt P05177); test: Inhibition of recombinant human CYP1A2 expressed in Escherichia coli using CEC as substrate by fluorescence assay; assay type: ADME
T2 sequence (P05177 whole entry): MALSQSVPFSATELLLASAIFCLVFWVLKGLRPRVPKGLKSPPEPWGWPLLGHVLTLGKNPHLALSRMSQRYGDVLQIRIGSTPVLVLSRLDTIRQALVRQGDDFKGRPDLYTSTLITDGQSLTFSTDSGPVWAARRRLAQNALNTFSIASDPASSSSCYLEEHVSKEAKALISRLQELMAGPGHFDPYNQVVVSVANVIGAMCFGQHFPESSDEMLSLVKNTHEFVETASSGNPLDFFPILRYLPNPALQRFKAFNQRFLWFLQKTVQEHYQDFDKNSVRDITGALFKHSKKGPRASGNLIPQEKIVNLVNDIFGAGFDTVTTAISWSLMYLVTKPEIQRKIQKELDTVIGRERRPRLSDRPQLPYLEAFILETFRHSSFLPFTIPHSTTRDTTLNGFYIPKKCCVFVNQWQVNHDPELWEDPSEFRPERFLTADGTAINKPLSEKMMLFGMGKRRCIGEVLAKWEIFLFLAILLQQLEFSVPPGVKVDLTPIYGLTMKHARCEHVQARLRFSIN

[10] = molecular target: Potassium voltage-gated channel subfamily A member 5 (Homo sapiens, UniProt P22460); test: Inhibition of human Kv1.5 by Ion-work electrophysiology assay
[11] = Intrinsic clearance in rat hepatocytes assessed per million cells at 1 uM measured after 2 to 60 mins by LC-MS/MS analysis; assay type: ADME, cell-based, Hepatocyte; settings: read-out: CLH
Outline: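 Rat hepatocyte incubation of the compound; intrinsic clearance measured after incubation.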

[12] = Aqueous solubility of the compound in pH 7.4 phosphate buffer measured after 24 hrs by LC-MS/MS-based shake flask method; assay type: physicochemical
[13] = Octanol-phosphate buffer partition co-efficient, log D of the compound at pH 7.4 after 2 hrs by LC-MS/MS-based shake flask method; assay type: physicochemical
Outline: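 Distribution between octanol and water at pH 7.4.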

[14] = molecular target: Potassium voltage-gated channel subfamily E member 1 (Homo sapiens, UniProt P15382); test: Inhibition of human KCNE1 by Ion-work electrophysiology assay
[15] = Clearance in Beagle dog at 2 umol/kg, iv; assay type: ADME, Canis lupus familiaris; settings: in vivo
[16] = molecular target: T3, A-type voltage-gated potassium channel KCND3 (Homo sapiens, UniProt Q9UK17); test: Inhibition of human Kv4.3 by Ion-work electrophysiology assay
T3 sequence (Q9UK17 whole entry): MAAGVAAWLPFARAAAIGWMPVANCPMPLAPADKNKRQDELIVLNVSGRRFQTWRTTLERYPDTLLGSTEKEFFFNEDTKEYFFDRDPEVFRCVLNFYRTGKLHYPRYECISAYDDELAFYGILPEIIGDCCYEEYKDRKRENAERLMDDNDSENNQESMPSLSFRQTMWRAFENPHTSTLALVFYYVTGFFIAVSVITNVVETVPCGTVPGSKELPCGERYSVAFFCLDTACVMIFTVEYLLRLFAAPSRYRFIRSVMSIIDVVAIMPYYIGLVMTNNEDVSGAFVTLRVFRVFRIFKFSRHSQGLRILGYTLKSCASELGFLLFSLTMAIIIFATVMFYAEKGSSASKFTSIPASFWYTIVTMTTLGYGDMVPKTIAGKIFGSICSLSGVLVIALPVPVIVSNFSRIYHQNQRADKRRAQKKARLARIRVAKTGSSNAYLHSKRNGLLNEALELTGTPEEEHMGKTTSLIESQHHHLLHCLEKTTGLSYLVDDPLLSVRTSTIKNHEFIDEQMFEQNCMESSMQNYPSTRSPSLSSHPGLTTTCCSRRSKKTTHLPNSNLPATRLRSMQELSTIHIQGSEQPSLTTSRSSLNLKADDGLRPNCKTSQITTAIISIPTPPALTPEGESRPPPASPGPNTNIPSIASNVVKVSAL

[17] = Protein binding in human plasma assessed as unbound fraction by equilibrium dialysis method; assay type: ADME, cell-free
[18] = Half life in Beagle dog at 2 umol/kg, iv; assay type: ADME, Canis lupus familiaris; settings: in vivo
[19] = Volume of distribution at steady state in rat at 1 umol/kg, iv; assay type: ADME; settings: in vivo, read-out: Vdss
[20] = Toxicity in conscious telemetered Beagle dog assessed as vomiting; parameters: species or system Canis lupus familiaris; settings: in vivo
[21] = Volume of distribution at steady state in Beagle dog at 2 umol/kg, iv; assay type: ADME, Canis lupus familiaris; settings: in vivo, read-out: Vdss
[22] = Half life in rat at 1 umol/kg, iv; assay type: ADME; settings: in vivo
[23] = molecular target: Solute carrier organic anion transporter family member 1B1 (Homo sapiens, UniProt Q9Y6L6); test: […] at recombinant human OATP1B1 expressed in HEK293 cells assessed as reduction in pivastatin uptake; assay type: ADME, cell-based
Chain of Solute carrier organic anion transporter family member 1B1 (Q9Y6L6 whole entry): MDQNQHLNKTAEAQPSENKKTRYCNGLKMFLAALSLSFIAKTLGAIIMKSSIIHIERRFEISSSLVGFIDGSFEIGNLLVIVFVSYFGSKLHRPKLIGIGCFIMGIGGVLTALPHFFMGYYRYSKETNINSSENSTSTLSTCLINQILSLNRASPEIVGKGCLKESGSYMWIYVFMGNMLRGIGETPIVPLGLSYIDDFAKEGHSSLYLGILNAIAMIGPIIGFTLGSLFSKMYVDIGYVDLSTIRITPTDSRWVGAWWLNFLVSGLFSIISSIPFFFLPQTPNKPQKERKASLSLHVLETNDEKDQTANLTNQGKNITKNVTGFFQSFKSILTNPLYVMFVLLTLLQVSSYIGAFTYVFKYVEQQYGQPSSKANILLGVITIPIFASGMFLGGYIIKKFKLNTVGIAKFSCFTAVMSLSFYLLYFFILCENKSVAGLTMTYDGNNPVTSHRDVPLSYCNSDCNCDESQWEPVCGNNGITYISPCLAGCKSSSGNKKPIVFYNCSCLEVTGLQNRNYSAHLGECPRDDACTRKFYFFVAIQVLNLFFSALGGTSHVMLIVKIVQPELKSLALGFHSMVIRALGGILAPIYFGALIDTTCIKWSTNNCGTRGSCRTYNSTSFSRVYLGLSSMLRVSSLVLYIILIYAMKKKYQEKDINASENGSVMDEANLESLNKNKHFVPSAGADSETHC

Chain of Cytochrome P450 2C9 (P11712 whole entry): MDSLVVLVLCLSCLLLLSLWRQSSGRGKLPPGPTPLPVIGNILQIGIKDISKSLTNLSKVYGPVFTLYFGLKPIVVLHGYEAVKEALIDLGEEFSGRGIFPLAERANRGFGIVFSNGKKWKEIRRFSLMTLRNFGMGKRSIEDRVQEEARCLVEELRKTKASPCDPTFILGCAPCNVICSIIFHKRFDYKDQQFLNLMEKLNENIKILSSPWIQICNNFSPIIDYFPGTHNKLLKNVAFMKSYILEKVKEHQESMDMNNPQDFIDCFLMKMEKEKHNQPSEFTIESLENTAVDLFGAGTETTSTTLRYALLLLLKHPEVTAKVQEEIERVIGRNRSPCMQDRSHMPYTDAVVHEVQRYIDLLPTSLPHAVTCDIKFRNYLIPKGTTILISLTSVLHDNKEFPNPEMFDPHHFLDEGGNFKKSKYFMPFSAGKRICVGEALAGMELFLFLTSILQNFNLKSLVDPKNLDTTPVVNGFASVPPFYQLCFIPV
Chain of Sodium channel protein type 5 subunit alpha (Q14524 whole entry): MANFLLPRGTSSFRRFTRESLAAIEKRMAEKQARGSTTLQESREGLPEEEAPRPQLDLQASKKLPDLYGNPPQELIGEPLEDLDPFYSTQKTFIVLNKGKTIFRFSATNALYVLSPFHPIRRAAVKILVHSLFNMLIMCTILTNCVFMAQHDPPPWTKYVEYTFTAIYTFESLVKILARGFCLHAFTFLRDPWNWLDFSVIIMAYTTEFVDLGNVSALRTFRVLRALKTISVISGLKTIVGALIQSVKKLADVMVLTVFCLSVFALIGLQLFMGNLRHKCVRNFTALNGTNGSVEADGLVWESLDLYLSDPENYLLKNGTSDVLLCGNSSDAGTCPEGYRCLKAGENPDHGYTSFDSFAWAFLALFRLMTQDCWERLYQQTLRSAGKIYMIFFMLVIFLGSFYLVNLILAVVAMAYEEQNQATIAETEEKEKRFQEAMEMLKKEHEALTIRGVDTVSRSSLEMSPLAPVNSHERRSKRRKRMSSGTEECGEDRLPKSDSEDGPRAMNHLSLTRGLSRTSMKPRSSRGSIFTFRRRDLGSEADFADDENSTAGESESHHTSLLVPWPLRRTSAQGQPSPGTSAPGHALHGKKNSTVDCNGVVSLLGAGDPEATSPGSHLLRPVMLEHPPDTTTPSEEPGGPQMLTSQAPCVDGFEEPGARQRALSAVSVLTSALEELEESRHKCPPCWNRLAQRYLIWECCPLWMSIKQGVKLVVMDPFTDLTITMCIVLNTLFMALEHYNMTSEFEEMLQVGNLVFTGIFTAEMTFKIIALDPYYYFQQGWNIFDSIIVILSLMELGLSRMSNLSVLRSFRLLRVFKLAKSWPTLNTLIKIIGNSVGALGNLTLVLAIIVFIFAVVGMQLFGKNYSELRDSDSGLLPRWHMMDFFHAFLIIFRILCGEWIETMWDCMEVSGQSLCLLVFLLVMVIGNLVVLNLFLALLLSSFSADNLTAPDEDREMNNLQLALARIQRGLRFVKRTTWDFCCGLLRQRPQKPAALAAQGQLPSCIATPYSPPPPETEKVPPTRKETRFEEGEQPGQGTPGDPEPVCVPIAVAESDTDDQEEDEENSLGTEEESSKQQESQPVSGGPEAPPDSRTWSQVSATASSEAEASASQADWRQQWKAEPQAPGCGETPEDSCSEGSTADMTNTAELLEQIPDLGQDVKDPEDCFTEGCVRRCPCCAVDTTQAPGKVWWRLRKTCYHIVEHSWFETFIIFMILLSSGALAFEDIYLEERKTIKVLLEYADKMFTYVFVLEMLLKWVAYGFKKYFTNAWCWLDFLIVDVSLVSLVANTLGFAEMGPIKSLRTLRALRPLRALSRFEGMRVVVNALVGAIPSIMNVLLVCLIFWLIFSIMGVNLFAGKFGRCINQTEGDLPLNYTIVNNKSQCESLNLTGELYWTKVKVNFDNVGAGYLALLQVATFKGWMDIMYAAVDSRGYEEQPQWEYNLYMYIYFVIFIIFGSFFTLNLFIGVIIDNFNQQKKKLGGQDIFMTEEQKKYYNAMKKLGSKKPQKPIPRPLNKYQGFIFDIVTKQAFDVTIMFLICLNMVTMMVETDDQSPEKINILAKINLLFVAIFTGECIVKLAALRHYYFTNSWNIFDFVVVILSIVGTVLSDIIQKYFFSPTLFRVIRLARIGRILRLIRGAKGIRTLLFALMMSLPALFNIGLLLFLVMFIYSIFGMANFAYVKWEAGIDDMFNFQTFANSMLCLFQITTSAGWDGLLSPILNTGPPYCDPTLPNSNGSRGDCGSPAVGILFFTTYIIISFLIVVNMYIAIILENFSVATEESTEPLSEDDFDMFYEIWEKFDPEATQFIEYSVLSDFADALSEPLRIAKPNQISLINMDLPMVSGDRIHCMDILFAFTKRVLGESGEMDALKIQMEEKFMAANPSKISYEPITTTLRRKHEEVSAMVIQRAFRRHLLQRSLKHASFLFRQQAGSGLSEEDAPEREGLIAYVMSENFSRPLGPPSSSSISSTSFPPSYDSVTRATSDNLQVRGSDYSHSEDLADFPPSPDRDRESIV
Chain of Potassium/sodium hyperpolarization-activated cyclic nucleotide-gated channel 4 (Q9Y3Q4 whole entry): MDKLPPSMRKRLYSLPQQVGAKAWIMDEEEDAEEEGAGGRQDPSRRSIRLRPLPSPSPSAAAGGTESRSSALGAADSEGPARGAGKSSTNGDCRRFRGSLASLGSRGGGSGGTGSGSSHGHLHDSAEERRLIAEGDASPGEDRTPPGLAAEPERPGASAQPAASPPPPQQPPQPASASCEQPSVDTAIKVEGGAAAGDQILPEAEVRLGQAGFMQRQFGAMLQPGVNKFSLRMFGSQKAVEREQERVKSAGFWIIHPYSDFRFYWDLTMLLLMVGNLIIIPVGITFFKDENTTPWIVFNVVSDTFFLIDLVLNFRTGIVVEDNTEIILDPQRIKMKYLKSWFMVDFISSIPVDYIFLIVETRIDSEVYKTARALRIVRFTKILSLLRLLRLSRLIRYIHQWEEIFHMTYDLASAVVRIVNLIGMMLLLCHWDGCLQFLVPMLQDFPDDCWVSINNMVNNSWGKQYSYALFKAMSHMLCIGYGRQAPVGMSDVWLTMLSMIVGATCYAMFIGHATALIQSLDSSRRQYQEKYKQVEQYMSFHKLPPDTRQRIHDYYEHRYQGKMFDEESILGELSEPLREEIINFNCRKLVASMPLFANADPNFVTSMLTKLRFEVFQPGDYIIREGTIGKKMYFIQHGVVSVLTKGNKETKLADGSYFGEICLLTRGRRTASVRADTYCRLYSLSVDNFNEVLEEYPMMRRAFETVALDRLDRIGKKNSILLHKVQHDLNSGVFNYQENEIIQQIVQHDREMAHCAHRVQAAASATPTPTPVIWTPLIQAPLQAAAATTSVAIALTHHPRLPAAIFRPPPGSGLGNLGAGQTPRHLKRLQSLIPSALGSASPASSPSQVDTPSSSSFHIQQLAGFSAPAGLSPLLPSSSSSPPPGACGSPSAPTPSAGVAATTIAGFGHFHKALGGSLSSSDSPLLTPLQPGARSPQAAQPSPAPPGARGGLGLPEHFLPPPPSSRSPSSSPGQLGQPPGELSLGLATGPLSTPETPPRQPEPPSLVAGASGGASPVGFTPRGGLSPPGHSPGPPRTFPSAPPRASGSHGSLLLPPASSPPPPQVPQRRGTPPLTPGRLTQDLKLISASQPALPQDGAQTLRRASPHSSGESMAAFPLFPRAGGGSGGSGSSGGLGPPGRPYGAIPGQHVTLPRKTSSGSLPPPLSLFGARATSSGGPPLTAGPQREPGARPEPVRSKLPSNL

Compound	bioavailability [1]	Activity [2]	IC50 [3]	IC50 [4]	IC50 (Cytochrome P450 2C9)	Activity [5]	IC50 [6]	clearance [7]	Activity [8]	IC50 [9]	IC50 (Cytochrome P450 1A2)	IC50 [10]	hepatocyte CLint at 1 µM [11]	solubility thermodynamic at 24 h [12]	logD at 2 h [13]	IC50 [14]	clearance [15]	IC50 [16]	fraction unbound [17]	half-life [18]	further results
Cc1cc(-c2ccc(C(=O)[C@@H]3CCCC[C@H]3C(=O)Nc3cnn4c3C(=O)NCC4)cc2)[nH]n1	65%	Non-Toxic	> 32 µM	> 33 µM	> 20 µM	Non-Toxic	> 32 µM	36 mL/min/kg	Non-Toxic	> 33 µM	> 20 µM	> 32 µM	13.8 µL/min/1e6 cells	104 µM (≈ 46.4 µg/mL)	2.9	> 33 µM	7.6 mL/min/kg	> 33 µM	0.053	2.1 h	Vd [19]: 1.1 L/kg; Activity [20]: Non-Toxic; Vd [21]: 1.1 L/kg; half-life [22]: 0.45 h
Cc1cc(-c2ccc(C(=O)[C@@H]3CCCC[C@H]3C(=O)Nc3cnn(C)c3C(=O)NOC(C)(C)C)cc2)[nH]n1	65%	Non-Toxic	–	> 33 µM	> 20 µM	Non-Toxic	–	1.2 mL/min/kg	Non-Toxic	> 33 µM	> 20 µM	–	19.5 µL/min/1e6 cells	208 µM (≈ 105 µg/mL)	3.3	> 33 µM	–	> 33 µM	0.006	–	IC50 [23]: 1.4 µM; Vd [19]: 0.18 L/kg; half-life [22]: 4.7 h
Cc1cc(-c2ccc(C(=O)[C@@H]3CCCC[C@H]3C(=O)Nc3cnn(C)c3S(N)(=O)=O)cc2)[nH]n1	–	Non-Toxic	> 32 µM	> 33 µM	> 20 µM	Non-Toxic	> 32 µM	–	Non-Toxic	> 33 µM	> 20 µM	> 32 µM	9.7 µL/min/1e6 cells	79.7 µM (≈ 37.5 µg/mL)	3.4	> 33 µM	2.5 mL/min/kg	> 33 µM	0.031	6.8 h	IC50 [23]: 2.5 µM; Activity [20]: Toxic; Vd [21]: 1.3 L/kg
